Measured values reported in ChEMBL document CHEMBL3414424, “Fluoroalkane thioheterocyclic derivatives and their antitumor activity” (Eur J Med Chem, 2015).
Activity calls are given as the source filed them. No cut-off for these calls is given here.

Assays:
MCF7 [1] = assay: Cytotoxicity against human MCF7 cells after 48 hrs by MTT assay; format: functional, cell-based; conditions: MCF7, 48 h
Procedure, shortened: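 MCF-7 cells were grown overnight, then treated continuously for 48 h with compounds in DMEM containing 10% FBS. After two PBS washes, cells got 0.5 mg/ml MTT in serum-free DMEM for 4 h. Formazan was solubilized in DMSO and OD read at 570 nm.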

[2] = Cytotoxicity against human SH-SY5Y cells after 48 hrs by MTT assay; format: functional, cell-based
Procedure, shortened: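 SH-SY5Y, after overnight growth, were exposed continuously to compounds for 48 h in DMEM with 10% FBS. Then PBS washes, 4 h with 0.5 mg/ml MTT in serum-free DMEM, DMSO solubilization of formazan, and OD at 570 nm.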

HepG2 [3] = assay: Cytotoxicity against human HepG2 cells after 48 hrs by MTT assay; format: functional, cell-based; conditions: HepG2, 48 h
Procedure, shortened: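 HepG2 kept in MEM with 10% FBS and 1% penicillin/streptomycin at 37 °C, 5% CO2. After overnight growth, cells were exposed continuously to compounds for 48 h in MEM with 10% FBS. They were then PBS-washed and given 0.5 mg/ml MTT in serum-free DMEM for 4 h. Formazan was dissolved in DMSO and read at 570 nm.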

MCF7 [4] = assay: Cytotoxicity against human MCF7 cells at 5 uM after 48 hrs by MTT assay; format: functional; conditions: MCF7, 48 h
Procedure, shortened: (§1)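 Percent proliferation inhibition of MCF-7 at a single concentration, taken from a dose-response series. Cells were plated overnight, then compound-treated for 48 h in DMEM + 10% FBS. They were washed with PBS and incubated 4 h with 0.5 mg/ml MTT in serum-free DMEM. Formazan was dissolved in DMSO and read at 570 nm.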

HepG2 [5] = assay: Cytotoxicity against human HepG2 cells at 5 uM after 48 hrs by MTT assay; format: functional; conditions: HepG2, 48 h
Procedure, shortened: (§2)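 After overnight plating, HepG2 cells (maintained in MEM/10% FBS/1% pen-strep, 37 °C, 5% CO2) were treated at a fixed compound concentration for 48 h in MEM plus 10% FBS. MTT was 0.5 mg/ml in serum-free DMEM for 4 h after PBS washes, with formazan taken up in DMSO. Absorbance at 570 nm gave percent proliferation inhibition, part of a dose-response series.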

[6] = Cytotoxicity against human SH-SY5Y cells at 5 uM after 48 hrs by MTT assay; format: functional
Procedure, shortened: (§3)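 SH-SY5Y cells were grown overnight and treated for 48 h at the stated concentration in DMEM/10% FBS, as part of a dose-response series. After PBS washes, cells were incubated 4 h with 0.5 mg/ml MTT in serum-free DMEM. Formazan was dissolved in DMSO and read at 570 nm to give inhibition rate.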

MCF7 [7] = assay: Cytotoxicity against human MCF7 cells at 1 uM after 48 hrs by MTT assay; format: functional, cell-based; procedure, shortened: as §1
[8] = Cytotoxicity against human SH-SY5Y cells at 1 uM after 48 hrs by MTT assay; format: functional; procedure, shortened: as §3
HepG2 [9] = assay: Cytotoxicity against human HepG2 cells at 1 uM after 48 hrs by MTT assay; format: functional, cell-based; procedure, shortened: as §2
MCF7 [10] = assay: Cytotoxicity against human MCF7 cells at 10 uM after 48 hrs by MTT assay; format: functional, cell-based; procedure, shortened: as §1
HepG2 [11] = assay: Cytotoxicity against human HepG2 cells at 10 uM after 48 hrs by MTT assay; format: functional, cell-based; procedure, shortened: as §2
SH-SY5Y = assay: Cytotoxicity against human SH-SY5Y cells at 10 uM after 48 hrs by MTT assay; format: functional, cell-based; procedure, shortened: as §3

| SMILES | IC50 (MCF7 [1]) [µM] | IC50 [2] [µM] | IC50 (HepG2 [3]) [µM] | also measured |
| --- | --- | --- | --- | --- |
| CC(C)(c1nccs1)C(C#N)C#N | > 120 | > 120 | > 120 |  |
| CC(c1nccs1)C(C#N)(C#N)CCC(F)=C(F)F (stereo not drawn) | > 120 | > 120 | > 120 |  |
| FC(F)=C(F)CCSc1nc2ccccc2o1 | > 120 | > 120 | > 120 |  |
| [O-][S+](CCC(F)=C(F)F)c1nc2ccccc2o1 (stereo not drawn) | 4.5 | 0.4 | 5.6 | inhibition at 5 µM (MCF7 [4]): 20%; inhibition at 5 µM (HepG2 [5]): 60%; inhibition at 5 µM [6]: 60% |
| FC(F)=C(F)CCSc1nnc(S)s1 | > 120 | > 120 | > 120 |  |
| COc1ccc2c(c1OC)C(=O)O[C@@H]2[C@H]1c2c(cc3c(c2OC)OCO3)CCN1C [NOSCAPINE] |  | 80.3 |  |  |
| CC(=C(C#N)C#N)c1nccs1 | 110 | 68.8 | 105 |  |
| c1ccc2sc(SSc3nc4ccccc4s3)nc2c1 [BENZOTHIAZYL DISULFIDE] | > 120 | > 120 | > 120 |  |
| N#CC(C#N)Cc1nccs1 | > 120 | > 120 | > 120 |  |
| CC(c1nccs1)C(C#N)C#N (stereo not drawn) | > 120 | > 120 | > 120 |  |
| [O-][S+](CCC(F)=C(F)F)c1nc2ccccc2[nH]1 (stereo not drawn) | > 120 | > 120 | > 120 |  |
| O=S(=O)(CCC(F)=C(F)F)c1nc2ccccc2[nH]1 | > 120 | > 120 | > 120 |  |
| O=S(=O)(CCC(F)=C(F)F)c1nc2ccc(OC(F)F)cc2[nH]1 | > 120 | > 120 | > 120 |  |
| FC(F)(Cl)C(F)(Cl)CCSc1nc2ccccc2s1 (stereo not drawn) | > 120 | > 120 | > 120 |  |
| O=S(=O)(CCC(F)=C(F)F)c1nc2ccccc2s1 | 7.2 | 2.64 | 3.71 | inhibition (MCF7 [7]): inactive; inhibition at 1 µM [8]: 50%; inhibition (HepG2 [9]): inactive |
| [O-][S+](CCC(F)(Cl)C(F)(F)Cl)c1nc2ccccc2s1 (stereo not drawn) | 17.1 | 41.5 | 13.5 | Activity (MCF7 [10]): Active; Activity (HepG2 [11]): Active; Activity (SH-SY5Y): Active |
| c1ccc2sc(SN(C3CCCCC3)C3CCCCC3)nc2c1 | > 120 | 69.1 | > 120 |  |
| CC(=O)O[C@H]1C(=O)[C@@]2(C)[C@H]([C@H](OC(=O)c3ccccc3)[C@]3(O)C[C@H](OC(=O)[C@H](O)[C@@H](NC(=O)c4ccccc4)c4ccccc4)C(C)=C1C3(C)C)[C@]1(OC(C)=O)CO[C@@H]1C[C@@H]2O [PACLITAXEL] | 0.032 |  | 0.045 |  |
| O=S(=O)(CCC(F)=C(F)F)c1ccccn1 | > 120 | > 120 | > 120 |  |
